This passage reports MIC and inhibition results from ChEMBL document CHEMBL5107950, “Structure-based design of haloperidol analogues as inhibitors of acetyltransferase Eis from Mycobacterium tuberculosis to overcome kanamycin resistance” (RSC Med Chem, 2021).

Test [1] concerns Mycobacterium tuberculosis. The experiment in a line: Antibacterial activity against Mycobacterium tuberculosis mc2 6230 with Eis C-14T mutation assessed as inhibition of bacterial growth incubated upto 3 weeks hrs by resazurin dye based double-dilution method. The class given is functional. In a few lines:
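Double-dilution broth MIC. Media: M. smegmatis, Mueller-Hinton; M. abscessus, 7H9 + 0.05% Tween80 + 0.4% glycerol; mc²6230, 7H9 + 0.05% tyloxapol, 0.5% glycerol, 10% OADC, 0.2% casamino acids, 24 µg/mL pantothenate; other mycobacteria, 7H9 + 0.05% Tween80, 0.4% glycerol, 10% ADC. Inoculum from agar set to 0.5 McFarland, then diluted 1:100.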
On the technique in general: Alamar Blue is a resazurin reagent that responds to reducing activity.

For test [2], the system named is Mycobacterium tuberculosis. In words: Potentiation of kanamycin-induced antibacterial activity against Mycobacterium tuberculosis mc2 6230-K204 with Eis C-14T mutation assessed as kanamycin MIC incubated for 1 week by resazurin staining based microdilution method. As to conditions: time 1 weeks. The class given is functional. In a few lines: (§1)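 Microdilution in 7H9 + 10% OADC, 0.5% glycerol, 0.05% tyloxapol, 0.2% casamino acids, 24 µg/mL pantothenate. […] Culture at 0.5 McFarland diluted 1:100 and added. Incubated one week at 37 °C, then 5 µL of 2.5 mg/mL resazurin added, read after two days. Duplicate.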

In test [3] the test system is Mycobacterium tuberculosis. In words: Potentiation of kanamycin-induced antibacterial activity against Mycobacterium tuberculosis H37Rv mc2 6230 with Eis C-14T mutation assessed as kanamycin MIC incubated for 1 week by resazurin staining based microdilution method. The class given is functional. The note with it: time 1 weeks. In outline:
as §1

Test [4] concerns Mycobacterium tuberculosis. In words: Antibacterial activity against Mycobacterium tuberculosis H37Rv mc2 6230 with Eis C-14T mutation assessed as inhibition of bacterial growth at 100 uM incubated for 1 week by resazurin staining based microdilution method. Type of test: functional, organism-based. As to conditions: time 1.0 weeks.
The test system of test [5] is Mycobacterium tuberculosis. In words: Antibacterial activity against Mycobacterium tuberculosis mc2 6230-K204 with Eis C-14T mutation inhibition of bacterial growth at 100 uM incubated for 1 week by resazurin staining based microdilution method. Type of test: functional, organism-based. The note with it: time 1.0 weeks.

Converted amounts (≈) assume the structure as drawn. The source made the active and inactive calls. The rule behind the calls is not given here.

`Cc1ccc(C(=O)CCCN2CCC(O)(c3ccc(Cl)cc3)CC2)cc1`: the MIC in test [1] was 31.3 µM (≈ 11.6 µg/mL).
With `N=C(N)NCCCC(=O)c1ccc(F)cc1`, the MIC in test [1] was >64 µM; in test [2], >10 µg/mL; in test [3] it was “<=1.25 ug ml-1”.
As to `O=C(CCCN1CC=C(c2ccc(Cl)cc2)CC1)c1ccc(F)cc1`, the inhibition result in test [4] and in test [5] was “Active” in each case. Also, the MIC in test [1] amounted to 32 µM (≈ 11.5 µg/mL).
`CC(C)(C)c1ccc(C(=O)CCCN2CCC(O)(c3ccc(Cl)cc3)CC2)cc1`: the MIC in test [1] is 2 µM (≈ 0.828 µg/mL).
For the compound `CC(C)c1ccc(C(=O)CCCN2CCC(O)(c3ccc(Cl)cc3)CC2)cc1`, in test [1], the MIC is 7.8 µM (≈ 3.12 µg/mL).
Take `CC(C)(C)c1ccc(C(=O)CCCN2CCC(O)(c3ccc(Br)cc3)CC2)cc1`: the MIC in test [1] came out at 4 µM (≈ 1.83 µg/mL).
In the case of `O=C(CCCN1CCC(O)(c2ccccc2)CC1)c1ccc(F)cc1`, the MIC in test [1] is >64 µM; in test [2], >10 µg/mL; in test [3] it was “<=1.25 ug ml-1”.
Regarding `O=C(CCCN1CCCCC1)c1ccc(F)cc1` [PRIMAPERONE], the MIC is >10 µg/mL in test [2] and “<=1.25 ug ml-1” in test [3].
`CCc1ccc(C(=O)CCCN2CCC(O)(c3ccc(Cl)cc3)CC2)cc1`: the MIC in test [1] turned out to be 15.6 µM (≈ 6.02 µg/mL).
With `O=C(CCCN1CCC(c2ccc(Cl)cc2)CC1)c1ccc(F)cc1`, the inhibition entry in test [4] and in test [5] was “Active” in each case. Moreover, in test [1], the MIC worked out at 64 µM (≈ 23 µg/mL).
Turning to `O=C(CCCN1CCC(O)CC1)c1ccc(F)cc1`, the MIC in test [2] was >10 µg/mL; in test [3] it was “<=1.25 ug ml-1”.

Usually MIC stands for the least concentration at which growth counts as inhibited.
